Assay results published in PubChem BioAssay AID623912 (Johns Hopkins Ion Channel Center, 2012).
pIC50: −log10 of the molar value. The source made the active and inactive calls.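 Rule for the calls: active = peak KCNK3 inhibition above a set limit at some dose, plus a fitted dose-response curve; inactive = no KCNK3 inhibition, or no dose-response curve.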

Molecular target: Potassium channel subfamily K member 3 (Rattus norvegicus) (UniProt O54912)
Assay: inhibition of rat KCNK3 channel, SAR follow-up, selectivity assay for KCNK9 inhibitor project, cell-based, FluxOR thallium flux, CRC set 2 (AID 623912)
Conditions: KCNK3-expressing cells, FluxOR thallium flux fluorescence; for flux ratio, lower = inhibition: at 3 µM (top of the series)
How it was run: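 Assay system: tetracycline-induced CHO cells expressing rat KCNK3 potassium channel. Probe or stimulus: Tl+/K+ sulfate stimulus buffer (5x stock). Dosing: concentration series of compound. Incubation: dye 90 min, compound 20 min, both room temperature. Measured by: FluxOR Tl+ flux fluorescence. Evaluation: IC50 from normalized flux signal. Replicates: duplicate or more.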

Potassium channel subfamily K member 3 (Rattus norvegicus), sequence (O54912 whole entry, looked up): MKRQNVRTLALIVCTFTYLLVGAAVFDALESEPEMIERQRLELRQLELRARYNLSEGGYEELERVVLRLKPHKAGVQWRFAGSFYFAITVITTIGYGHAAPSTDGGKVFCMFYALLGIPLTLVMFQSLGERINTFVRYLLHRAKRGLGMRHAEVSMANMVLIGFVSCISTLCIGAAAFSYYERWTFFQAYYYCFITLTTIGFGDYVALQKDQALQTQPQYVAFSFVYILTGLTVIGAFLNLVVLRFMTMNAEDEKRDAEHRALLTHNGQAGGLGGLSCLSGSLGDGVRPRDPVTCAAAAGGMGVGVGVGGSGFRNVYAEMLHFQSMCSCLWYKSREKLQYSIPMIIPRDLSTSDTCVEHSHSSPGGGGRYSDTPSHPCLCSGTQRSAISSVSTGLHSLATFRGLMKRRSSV

Row | SMILES | pIC50 | flux ratio, lower = inhibition
1 | COc1ccc(C(=O)Nc2cccc(NC(=O)c3cccc(C)c3)c2)cc1 | 5.88 | –
2 | Cc1cccc(C(=O)Nc2cccc(C(=O)Nc3ccccc3)c2)c1 | 6.07 | –
3 | COc1cccc(-c2n[nH]c(=S)n2C(C)C2CC3CCC2C3)c1 (stereo unspecified) | 5.89 | –
4 | CC(C1CC2CCC1C2)n1c(-c2ccccc2F)n[nH]c1=S (stereo unspecified) | 5.66 | –
5 | COc1cccc(Cc2n[nH]c(=S)n2C(C)C2CC3CCC2C3)c1 (stereo unspecified) | – | inactive
6 | CC(C1CC2CCC1C2)n1c(-c2ccccc2Cl)n[nH]c1=S (stereo unspecified) | 5.69 | –
7 | O=C(Nc1cccc(NC(=O)c2ccc(C(F)(F)F)cc2)c1)c1ccccc1 | – | inactive
8 | Cc1cccc(C(=O)Nc2cccc(NC(=O)c3ccc(Cl)cc3)c2)c1 | 6.83 | –
9 | Cc1cccc(C(=O)Nc2cccc(NC(=O)c3ccccc3C)c2)c1 | 7.04 | –
10 | S=c1[nH]nc(-c2ccco2)n1CC1CCCCC1 | 6.22 | –
11 | Cc1cccc(C(=O)Nc2cccc(NC(=O)c3ccccc3C(C)C)c2)c1 | 6.48 | –
12 | Cc1ccccc1-c1n[nH]c(=S)n1C(C)C1CC2CCC1C2 (stereo unspecified) | 6.04 | –
13 | Cc1ccc(C(=O)Nc2cccc(NC(=O)c3ccccc3)c2)cc1 | – | inactive
14 | CC(C1CC2CCC1C2)n1c(-c2ccoc2)n[nH]c1=S (stereo unspecified) | 6.53 | –
15 | Cc1cccc(C(=O)Nc2cccc(NC(=O)c3ccc(C(C)(C)C)cc3)c2)c1 | 6.73 | –
16 | CC(C1CC2CCC1C2)n1c(SCC#N)nnc1-c1cccs1 (stereo unspecified) | – | inactive
17 | Cc1cccc(C(=O)Nc2ccccc2NC(=O)c2ccccc2)c1 | 6.59 | –

Now from value to compound:

Row | pIC50 | flux ratio, lower = inhibition | SMILES
18 | 7.07 | – | O=C(Nc1cccc(NC(=O)c2ccccn2)c1)c1ccccc1
19 | 8.30 | – | CCOc1ccccc1NC(=O)c1cccc(NC(=O)c2cccc(OC)c2)c1
20 | 7.70 | – | CC(C1CC2CCC1C2)n1c(-c2cccc(Cl)c2)n[nH]c1=S (stereo unspecified)
21 | 7.74 | – | CC(C1CC2CCC1C2)n1cnnc1-c1ccco1 (stereo unspecified)
22 | 7.96 | – | CC(C)c1ccccc1C(=O)Nc1cccc(NC(=O)c2ccccc2OC(F)(F)F)c1
23 | 7.53 | – | Cc1cccc(C(=O)Nc2cccc(NC(=O)c3cccc(C)c3)c2)c1
24 | 7.53 | – | CCOc1ccccc1NC(=O)c1cccc(NC(=O)c2ccccc2C(F)(F)F)c1
25 | 7.15 | – | CC(NC(=O)c1ccco1)C1CC2CCC1C2 (stereo unspecified)
26 | 7.55 | – | Cc1cccc(C(=O)Nc2cccc(NC(=O)c3ccccc3OC(F)(F)F)c2)c1
